Measured values taken from ChEMBL document CHEMBL3877303 (J Med Chem, 2017).
Calls of active or inactive are those of the source. The rule behind the calls is not given here.

What was measured:
[1] = biological target: T1, Mast/stem cell growth factor receptor Kit (Homo sapiens, UniProt P10721); details: GISTT1, 1 uM
[2] = Cell cycle arrest in human GISTT1 cells assessed as accumulation at G0/G1 phase at 1 uM after 24 hrs by propidium iodide/RNase staining based flow cytometry; type: functional
Method in brief: (§1)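 Cells were exposed to serially diluted compound, then fixed in cold 70% ethanol overnight at -20 °C. They were stained with PI/RNase buffer for DNA-content cell-cycle analysis.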

[3] = biological target: T2, BCR/ABL p210 fusion protein (Homo sapiens, UniProt A1Z199); experiment: Inhibition of BCR/ABL p210 fusion protein mediated signaling pathways assessed as reduction in CrkL phosphorylation at Y207 in human MEG01 cells at 0.01 to 3 uM measured after 2 hrs by immunoblotting; type: cell-based; details: MEG-01
Method in brief: (§2)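 After an ice-cold PBS wash, cells were lysed in RIPA buffer (50 mM Tris pH 8.0) with protease and phosphatase inhibitors, and protein was quantified by BCA. Lysates were run on SDS-PAGE, transferred to PVDF and blocked in 5% milk/TBST. Phospho- and total proteins were probed by immunoblot with ECL detection; β-actin served as loading control.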
Target sequence in this assay (A1Z199 1-97): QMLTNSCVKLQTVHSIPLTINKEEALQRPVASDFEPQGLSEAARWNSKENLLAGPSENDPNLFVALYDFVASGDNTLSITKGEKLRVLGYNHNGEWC

[4] = Mean residence time (0 to t) in Sprague-Dawley rat at 10 mg/kg, po; type: ADME, organism-based; details: in vivo
Method in brief: (§3)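 Male Sprague-Dawley rats, 6-8 weeks old, fasted overnight, dosed iv or po. Jugular vein blood (~0.2 mL, heparin) sampled at 1 min to 8 h (iv) or 5 min to 24 h (po). Plasma separated by centrifugation at 2-8 °C and stored at -80 °C before analysis.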

[5] = biological target: T2, BCR/ABL p210 fusion protein; experiment: Inhibition of BCR/ABL p210 fusion protein autophosphorylation at Y245 in human […] cells at 0.01 to 3 uM measured after 2 hrs by immunoblotting; type: cell-based
Method in brief: as §2
Target sequence in this assay (A1Z199 1-97): as above

GIST882 = experiment: Induction of apoptosis in human GIST882 cells assessed as cleavage of PARP at 0.1 to 3 uM by Western blot analysis; type: functional, cell-based
Method in brief: (§4)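 Cells were treated with DMSO or serially diluted compound for the indicated periods. They were washed in ice-cold PBS and lysed in RIPA buffer with protease/phosphatase inhibitors, and protein was quantified by BCA. Lysates were resolved by SDS-PAGE, transferred to PVDF and blocked in 5% milk/TBST. Blots were probed for PARP and caspase-3, with β-actin as loading control, and detected by ECL.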

BaF3 [6] = experiment: Inhibition of BCR/ABL p210 fusion protein Y253H mutant (unknown origin) expressed in BAF3 cells assessed as growth inhibition measured after 72 hrs by CellTiter-Glo or CCK8 assay; type: cell-based; details: Homo sapiens
Method in brief: (§5)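 BaF3 lines were made by retroviral transduction with kinase-fusion MSCV vectors packaged in HEK293T cells. Cells were selected with puromycin for 48 h, then selected again without IL-3 so growth depends on the introduced kinase. […] They were seeded at 1 to 2.5×10^4 cells/mL with compound dilutions and incubated 72 h. Viability was read by CellTiter-Glo luminescence or CCK-8 absorbance (450/655 nm), normalized to DMSO control; GI50 was curve-fitted from triplicate tests.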

[7] = Tmax in Sprague-Dawley rat at 1 mg/kg, iv; type: ADME, organism-based; details: in vivo
Method in brief: as §3

[8] = biological target: T2, BCR/ABL p210 fusion protein; experiment: Inhibition of BCR/ABL p210 fusion protein autophosphorylation at Y245 in human KU812 cells at 0.01 to 3 uM measured after 2 hrs by immunoblotting; type: cell-based
Method in brief: as §2
Target sequence in this assay (A1Z199 1-97): as above

[9] = AUC (0 to t) in Sprague-Dawley rat at 1 mg/kg, iv; type: ADME, organism-based; details: in vivo
Method in brief: (§6)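 Male Sprague-Dawley rats aged six to eight weeks were fasted overnight and then dosed iv or orally. Blood (~0.2 mL) was drawn from the jugular vein into heparin and kept on ice. Sampling was at 1 min to 8 h for iv and 5 min to 24 h for oral. Plasma was separated by centrifugation at 2-8 °C and stored at -80 °C until analysis.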

[10] = biological target: T2, BCR/ABL p210 fusion protein; experiment: Inhibition of BCR/ABL p210 fusion protein mediated signaling pathways assessed as reduction in Stat5 phosphorylation at Y694 in human MEG01 cells at 0.01 to 3 uM measured after 2 hrs by immunoblotting; type: cell-based; details: MEG-01
Method in brief: as §2
Target sequence in this assay (A1Z199 1-97): as above

[11] = biological target: Platelet-derived growth factor receptor beta (Homo sapiens, UniProt P09619); experiment: Inhibition of recombinant His-tagged human PDGFR-beta cytoplasmic domain (558 to 1106 residues) expressed in baculovirus expression system assessed as residual activity at 1 uM by KINOMEscan binding assay relative to control
[12] = biological target: T1, Mast/stem cell growth factor receptor Kit; experiment: Inhibition of recombinant C-terminal polyhistidine-tagged human c-KIT expressed in mammalian expression system assessed as residual activity at 1 uM using Tyr 06 peptide as substrate measured after 1hr by FRET based Z'Lyte assay relative to control
[13] = Cell cycle arrest in human GIST882 cells assessed as accumulation at G0/G1 phase at 0.3 uM after 48 hrs by propidium iodide/RNase staining based flow cytometry; type: functional
Method in brief: as §1

[14] = AUC (0 to t) in Sprague-Dawley rat at 10 mg/kg, po; type: ADME, organism-based; details: in vivo
Method in brief: as §6

[15] = biological target: T2, BCR/ABL p210 fusion protein; experiment: Inhibition of BCR/ABL p210 fusion protein autophosphorylation at Y245 in human K562 cells measured after 2 hrs by immunoblotting; type: cell-based
Method in brief: as §2
Target sequence in this assay (A1Z199 whole entry, the tested form may be a part): as the sequence (A1Z199 1-97) above

[16] = system: Mast/stem cell growth factor receptor Kit (Homo sapiens), P10721 [V654A]; experiment: Inhibition of Tel-fused c-KIT V654A mutant (unknown origin) expressed in BAF3 cells assessed as growth inhibition measured after 72 hrs by CellTiter-Glo or CCK8 assay; type: cell-based
Method in brief: as §5

Mus musculus = experiment: Toxicity in nu/nu mouse xenografted with human K562 cells assessed as change in body weight at 25 to 100 mg/kg/day administered via oral gavage measured after 28 days; type: organism-based; details: in vivo, 672 h
Method in brief: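 Female nu/nu mice given 10 million K562 cells in PBS/Matrigel (1:1) subcutaneously into the right flank. Once tumors reached 200 to 400 mm³, mice were randomized into groups of 4 or 5 and dosed daily by oral gavage in 0.5% methylcellulose/0.4% Tween80 in water, or vehicle, for 28 days. Body weight measured and expressed relative to initial; mean ± SEM.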

[17] = biological target: Platelet-derived growth factor receptor alpha (Homo sapiens) (UniProt P16234); experiment: Inhibition of Tel-fused PDGFR-alpha (unknown origin) expressed in BAF3 cells assessed as growth inhibition measured after 72 hrs by CellTiter-Glo or CCK8 assay; type: cell-based
Method in brief: as §5

[18] = system: Mast/stem cell growth factor receptor Kit (Homo sapiens), P10721 [V559D,T670I]; experiment: Inhibition of Tel-fused c-KIT T670I/V559D double mutant (unknown origin) expressed in BAF3 cells assessed as growth inhibition measured after 72 hrs by CellTiter-Glo or CCK8 assay; type: cell-based
Method in brief: as §5

MEG-01 = experiment: Induction of apoptosis in human MEG01 cells assessed as cleavage of PARP at 0.1 to 3 uM by Western blot analysis; type: functional, cell-based
Method in brief: as §4

[19] = Mean residence time (0 to t) in Sprague-Dawley rat at 1 mg/kg, iv; type: ADME, organism-based; details: in vivo
Method in brief: as §3

BaF3 [20] = experiment: Inhibition of BCR/ABL p210 fusion protein F317L mutant (unknown origin) expressed in BAF3 cells assessed as growth inhibition measured after 72 hrs by CellTiter-Glo or CCK8 assay; type: cell-based; details: Homo sapiens
Method in brief: as §5

T1 sequence (P10721 whole entry): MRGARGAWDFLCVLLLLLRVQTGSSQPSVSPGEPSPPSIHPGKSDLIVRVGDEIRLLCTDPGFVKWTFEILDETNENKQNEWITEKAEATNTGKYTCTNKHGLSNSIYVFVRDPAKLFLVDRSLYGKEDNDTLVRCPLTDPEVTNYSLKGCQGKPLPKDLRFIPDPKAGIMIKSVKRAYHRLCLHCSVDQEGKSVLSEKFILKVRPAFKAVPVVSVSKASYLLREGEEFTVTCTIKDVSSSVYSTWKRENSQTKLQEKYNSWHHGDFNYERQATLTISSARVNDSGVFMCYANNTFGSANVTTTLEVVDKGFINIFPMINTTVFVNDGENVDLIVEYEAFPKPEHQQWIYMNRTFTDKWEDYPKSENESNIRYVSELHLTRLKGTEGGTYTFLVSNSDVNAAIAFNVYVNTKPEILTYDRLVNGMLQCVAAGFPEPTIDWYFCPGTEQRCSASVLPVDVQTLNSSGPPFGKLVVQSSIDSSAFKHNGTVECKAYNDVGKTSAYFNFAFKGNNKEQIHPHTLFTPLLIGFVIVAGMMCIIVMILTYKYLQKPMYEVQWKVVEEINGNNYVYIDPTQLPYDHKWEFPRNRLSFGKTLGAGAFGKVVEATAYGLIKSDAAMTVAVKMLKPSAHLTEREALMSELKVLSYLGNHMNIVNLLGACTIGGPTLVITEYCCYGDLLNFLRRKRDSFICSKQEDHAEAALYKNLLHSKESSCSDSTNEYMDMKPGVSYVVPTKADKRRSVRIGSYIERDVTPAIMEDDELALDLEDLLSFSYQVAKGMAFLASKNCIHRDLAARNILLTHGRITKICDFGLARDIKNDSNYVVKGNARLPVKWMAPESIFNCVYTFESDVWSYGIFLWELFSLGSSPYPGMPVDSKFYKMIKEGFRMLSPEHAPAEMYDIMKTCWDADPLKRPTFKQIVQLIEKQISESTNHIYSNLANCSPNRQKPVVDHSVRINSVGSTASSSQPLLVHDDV
Mast/stem cell growth factor receptor Kit (Homo sapiens), P10721 [V654A], sequence (P10721 whole entry V654A, the tested form may be a part): as the sequence (P10721 whole entry) above, with V654A counted along it
Mast/stem cell growth factor receptor Kit (Homo sapiens), P10721 [V559D,T670I], sequence (P10721 whole entry V559D/T670I, the tested form may be a part): as the sequence (P10721 whole entry) above, with V559D, T670I counted along it
Platelet-derived growth factor receptor alpha (Homo sapiens), sequence (P16234 whole entry, the tested form may be a part): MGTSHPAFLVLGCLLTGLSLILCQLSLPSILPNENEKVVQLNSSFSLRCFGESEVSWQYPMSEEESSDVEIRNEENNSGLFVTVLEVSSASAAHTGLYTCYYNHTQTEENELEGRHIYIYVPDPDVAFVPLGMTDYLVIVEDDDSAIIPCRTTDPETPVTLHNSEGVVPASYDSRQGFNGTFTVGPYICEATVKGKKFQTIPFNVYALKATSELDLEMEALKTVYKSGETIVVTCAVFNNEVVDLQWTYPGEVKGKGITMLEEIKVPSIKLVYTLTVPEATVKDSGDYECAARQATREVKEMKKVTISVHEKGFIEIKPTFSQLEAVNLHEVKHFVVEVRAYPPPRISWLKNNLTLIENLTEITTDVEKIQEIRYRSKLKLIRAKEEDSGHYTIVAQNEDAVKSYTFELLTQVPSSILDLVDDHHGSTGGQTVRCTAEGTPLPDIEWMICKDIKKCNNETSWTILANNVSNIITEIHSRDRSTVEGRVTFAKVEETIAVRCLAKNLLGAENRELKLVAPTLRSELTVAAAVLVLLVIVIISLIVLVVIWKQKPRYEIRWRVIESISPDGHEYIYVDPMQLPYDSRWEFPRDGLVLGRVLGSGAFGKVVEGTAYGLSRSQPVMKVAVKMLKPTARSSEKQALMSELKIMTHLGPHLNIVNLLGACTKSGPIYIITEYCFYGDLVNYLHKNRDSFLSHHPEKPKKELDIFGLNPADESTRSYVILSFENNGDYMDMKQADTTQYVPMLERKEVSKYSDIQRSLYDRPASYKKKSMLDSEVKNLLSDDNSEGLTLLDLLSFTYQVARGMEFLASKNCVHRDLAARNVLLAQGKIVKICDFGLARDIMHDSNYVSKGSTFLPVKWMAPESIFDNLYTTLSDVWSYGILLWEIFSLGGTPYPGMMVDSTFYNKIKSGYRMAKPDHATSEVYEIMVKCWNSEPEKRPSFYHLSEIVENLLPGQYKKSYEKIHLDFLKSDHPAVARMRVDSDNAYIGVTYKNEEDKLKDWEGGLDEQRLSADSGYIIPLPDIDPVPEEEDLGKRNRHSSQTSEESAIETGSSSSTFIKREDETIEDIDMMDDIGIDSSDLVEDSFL
Platelet-derived growth factor receptor beta, sequence (P09619 whole entry, the tested form may be a part): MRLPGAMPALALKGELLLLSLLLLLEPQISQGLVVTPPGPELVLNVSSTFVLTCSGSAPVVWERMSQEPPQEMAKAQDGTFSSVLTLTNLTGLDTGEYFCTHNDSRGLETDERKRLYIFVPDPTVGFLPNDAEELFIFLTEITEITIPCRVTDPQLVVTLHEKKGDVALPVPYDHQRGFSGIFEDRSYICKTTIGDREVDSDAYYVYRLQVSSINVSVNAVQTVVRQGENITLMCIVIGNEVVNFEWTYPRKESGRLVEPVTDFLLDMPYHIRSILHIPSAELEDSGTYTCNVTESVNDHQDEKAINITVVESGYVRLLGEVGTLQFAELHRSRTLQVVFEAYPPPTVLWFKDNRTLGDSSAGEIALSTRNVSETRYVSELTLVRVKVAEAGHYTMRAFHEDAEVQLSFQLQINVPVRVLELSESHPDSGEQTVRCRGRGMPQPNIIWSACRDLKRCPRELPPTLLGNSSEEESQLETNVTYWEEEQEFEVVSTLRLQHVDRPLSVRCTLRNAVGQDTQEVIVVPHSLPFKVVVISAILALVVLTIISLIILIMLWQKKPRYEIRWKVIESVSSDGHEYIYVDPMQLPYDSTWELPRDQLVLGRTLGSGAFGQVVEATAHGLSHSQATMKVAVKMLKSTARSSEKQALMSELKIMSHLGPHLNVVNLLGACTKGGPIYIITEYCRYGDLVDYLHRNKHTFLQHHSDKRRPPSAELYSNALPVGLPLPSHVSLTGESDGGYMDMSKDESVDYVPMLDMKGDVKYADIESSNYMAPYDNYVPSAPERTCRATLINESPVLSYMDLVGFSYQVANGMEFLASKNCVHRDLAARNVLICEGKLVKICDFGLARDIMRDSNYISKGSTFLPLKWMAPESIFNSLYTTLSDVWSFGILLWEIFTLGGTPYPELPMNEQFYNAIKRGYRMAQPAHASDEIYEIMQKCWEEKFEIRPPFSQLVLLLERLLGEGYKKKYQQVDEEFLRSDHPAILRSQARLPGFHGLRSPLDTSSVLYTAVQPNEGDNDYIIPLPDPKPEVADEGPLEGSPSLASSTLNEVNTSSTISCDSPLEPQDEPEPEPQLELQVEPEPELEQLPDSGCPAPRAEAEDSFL

## Cc1ccc(NC(=O)c2ccc(CN3CCN(C)CC3)cc2)cc1Nc1nccc(-c2cccnc2)n1 [IMATINIB]
[1]
  inhibition: Active
[2]
  Activity: Active

## Cc1ccc(C(=O)N2CCC(Oc3cc(NC(=O)c4ccc(CN5CCN(C)CC5)c(C(F)(F)F)c4)ccc3C)CC2)cn1
[3]
  inhibition: Active
[4]
  MRT last: 5.75 h
[5]
  inhibition: Active
GIST882
  Activity: Active
BaF3 [6]
  GI50: 1670 nM
[7]
  Tmax: 1.02 min
[8]
  inhibition: Active
[9]
  AUC(0-t): 510 ng·h/mL
[10]
  inhibition: Active
[11]
  Activity: 0.3%
[12]
  Activity: 0.8%
[13]
  Activity: Active
[14]
  AUC(0-t): 2420 ng·h/mL
[15]
  EC50: < 100 nM
[16]
  GI50: 1840 nM
Mus musculus
  Activity: Non-Toxic
[17]
  GI50: 12 nM
[18]
  GI50: 1010 nM
MEG-01
  Activity: Active
[19]
  MRT last: 1.93 h
BaF3 [20]
  GI50: 670 nM
